In brackets after ≈: the same amount, converted by molar mass. Activity calls are given as the source filed them. The calls are words filed in the database; no cut-off is given here.
What was measured:
[1] = tested on: Respiratory syncytial virus; assay: Antiviral activity against respiratory syncytial virus A2 in human Hep2 cells assessed as inhibition of virus-induced cytopathic effect; assay type: functional, organism-based; conditions: HEp-2
Summary of the method: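 Cell-based viral cytopathic effect (CPE) assay with RSV strain A2 in Hep-2 cells. Antiviral activity is expressed in µg/mL as the 50% effective concentration (EC50).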

[2] = Cytotoxicity against human Hep2 cells; assay type: cell-based, HEp-2; conditions: for IC50: Homo sapiens, HEp-2
Summary of the method: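 Cytotoxicity to Hep-2 cells was measured under the same conditions as the viral CPE assay. It is reported in µg/mL as the 50% inhibitory concentration (IC50).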

[3] = Selectivity index, ratio of IC50 for human Hep2 cells to EC50 for respiratory syncytial virus A2; assay type: toxicity, cell-based, HEp-2; conditions: for selectivity ratio: Hep2 cells, read-out: Ratio IC50/EC50
Summary of the method: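 The selectivity index is IC50/EC50. The IC50 is for Hep-2 cytotoxicity and the EC50 is for RSV A2 CPE inhibition, both in µg/mL from the same CPE assay conditions.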

| SMILES | EC50 [1] [µg/mL] | IC50 [2] [µg/mL] | selectivity ratio [3] | Activity [1] | Activity ([2]; human, hep-2) | Activity ([3]; hep-2) |
| --- | --- | --- | --- | --- | --- | --- |
| COC(=O)C1=CO[C@@H](O[C@@H]2O[C@H](CO)[C@@H](O)[C@H](O)[C@H]2O)[C@H]2[C@@H]1[C@H](OC(=O)/C=C/c1ccc(O)cc1)C[C@]2(C)OC(C)=O | 2.46 (≈ 4.14 µM) | 42 (≈ 70.6 µM) | 17 |  |  |  |
| C[C@@H]1O[C@@H](O[C@@H]2[C@@H](O)[C@H](OCCc3ccc(O)c(O)c3)O[C@H](CO)[C@H]2OC(=O)/C=C/c2ccc(O)c(O)c2)[C@H](O)[C@H](O)[C@H]1O [ACETOSIDE] |  | 76.9 (≈ 123 µM) | 85.4 |  |  |  |
| COC(=O)C1=CO[C@@H](O[C@@H]2O[C@H](CO)[C@@H](O)[C@H](O)[C@H]2O)[C@H]2[C@@H]1[C@H](OC(=O)/C=C\c1ccc(O)cc1)C[C@]2(C)OC(C)=O | 2.46 (≈ 4.14 µM) | 42 (≈ 70.6 µM) | 17 |  |  |  |
| COC(=O)C1=CO[C@@H](O[C@@H]2O[C@H](CO)[C@@H](O)[C@H](O)[C@H]2O)[C@H]2[C@@H]1[C@H](O)C[C@]2(C)OC(C)=O [BARLERIN] |  |  |  | inactive | Not Active | Not Active |
